From PMC11607387 (Nature Communications, 2024)

Key:
RAW264.7 cells = experiment: MTT cytotoxicity on RAW264.7 cells; format: cell-based; conditions: for cytotoxicity in RAW 264.7 cells: without laser
Method in brief: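 RAW264.7 cells seeded at 5 × 10^3/well, grown 24 h, then exposed to preparations across a concentration series. After 4 h, only the laser groups were irradiated (650 nm); all cells were incubated a further 20 h, and viability was read by MTT.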

[1] = DLS size, PDI and zeta potential of nanoparticles; format: physicochemical; conditions: without dBET6
human MMP-2 = target: T1, human MMP-2 (Homo sapiens, UniProt P08253); experiment: MMP-2 responsiveness; format: biochemical; conditions: human MMP-2, 4 and 24 h, 37 °C, MALDI-TOF-MS
T1 sequence (P08253 110-660): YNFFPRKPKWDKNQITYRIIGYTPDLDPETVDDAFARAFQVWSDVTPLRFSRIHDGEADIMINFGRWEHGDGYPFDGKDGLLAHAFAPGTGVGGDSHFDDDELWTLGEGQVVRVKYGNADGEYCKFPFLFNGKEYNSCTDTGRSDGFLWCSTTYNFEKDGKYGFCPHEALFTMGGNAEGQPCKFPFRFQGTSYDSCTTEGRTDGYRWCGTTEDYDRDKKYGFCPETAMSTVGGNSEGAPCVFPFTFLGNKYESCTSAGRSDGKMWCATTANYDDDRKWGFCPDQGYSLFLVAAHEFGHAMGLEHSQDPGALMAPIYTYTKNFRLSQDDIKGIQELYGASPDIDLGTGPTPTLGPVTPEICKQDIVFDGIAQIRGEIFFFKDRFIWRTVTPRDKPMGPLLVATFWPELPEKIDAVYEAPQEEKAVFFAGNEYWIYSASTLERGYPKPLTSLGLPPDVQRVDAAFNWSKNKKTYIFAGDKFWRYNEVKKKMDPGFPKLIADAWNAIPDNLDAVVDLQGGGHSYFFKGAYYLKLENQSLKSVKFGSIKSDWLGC

4T1 cells [2] = experiment: Cellular uptake by flow cytometry and fluorescence microscopy; format: cell-based, murine; conditions: flow cytometry, Ce6 5 μg/mL
Method in brief: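 4T1 cells (1 × 10^5/well) grown to 80% confluency, exposed to formulations in serum-free 1640 medium at equal Ce6 (5 μg/mL) for 1, 4 or 12 h, then analysed by flow cytometry (n = 3). For microscopy, cells (2 × 10^5/well) on coverslips grown 36 h to 60% confluency, treated likewise, washed with cold PBS, fixed, DAPI-stained (1 μg/ml, 5 min) and imaged.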

4T1 cells [3] = experiment: Wound healing assay; format: cell-based, murine; conditions: 24 h, cell motility = 1 - wound area at 24 h/wound area at 0 h
Method in brief: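 4T1 monolayers in 12-well plates at 80% confluency were scratched with a 10 μL tip and washed three times with cold PBS, then treated with formulations. Laser groups were irradiated after 4 h. At 24 h, cells were fixed, stained with 0.1% crystal violet, and the scratched area imaged by inverted microscope.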

[4] = test system: BALB/c nude mice bearing primary tumors of breast cancer; experiment: Biodistribution after intravenous injection; format: in vivo; conditions: 24 h post intravenous injection, ex vivo
Method in brief: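 Tumour-bearing BALB/c nude mice, tumours about 200 mm3 roughly 14 days after cell injection, randomised into four groups (n = 4). Ce6-labelled formulations were given intravenously and imaged on IVIS at 1, 2, 4, 8, 12 and 24 h. At 24 h animals were sacrificed; tumours and major organs were imaged ex vivo, fluorescence semi-quantified, then fixed and frozen-sectioned for imaging.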

[5] = test system: BALB/c nude mice bearing breast cancer; experiment: Tumor retention after intra-tumoral injection; format: in vivo; conditions: 48 h post intra-tumoral injection, ex vivo
Method in brief: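 Breast-tumour-bearing BALB/c nude mice received formulations intratumorally. IVIS fluorescence imaging at 5 min and 4, 8, 12, 24, 36 and 48 h post-injection. Tumours and major organs were imaged ex vivo, then fixed, dehydrated and frozen-sectioned for fluorescence imaging.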

[6] = test system: mice bearing 4T1-Luc brain-metastatic tumor; experiment: Brain accumulation in brain-metastasis model; conditions: ex vivo, 8 h post intravenous injection
Method in brief: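 Brain-metastasis model: 4T1-Luc cells (5 × 10^3) implanted stereotactically into right hippocampus. After 10 days, grouped by bioluminescence intensity (n = 4). Formulations given intravenously; IVIS fluorescence imaging at 1, 2, 4 and 8 h. At 8 h, mice sacrificed; brains and major organs imaged ex vivo for fluorescence.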

Row | Compound | influence on cell viability of RAW264.7 cells (RAW264.7 cells; dBET6 0.25 μg/mL) | size of self-assembled nanoparticles [1] | molecular mass change after incubation with MMP-2 (human MMP-2) | fluorescence signal relative to free Ce6 (cellular uptake) (4T1 cells [2]; 1 h) [fold] | fluorescence signal relative to free Ce6 (cellular uptake) (4T1 cells [2]; 4 h) [fold] | fluorescence signal relative to free Ce6 (cellular uptake) (4T1 cells [2]; 12 h) [fold] | cytotoxicity in RAW 264.7 cells (RAW264.7 cells) | cell mobility (wound healing) (4T1 cells [3]) [%] | tumor fluorescent signal, fold higher than CFPD [4] [fold] | tumor fluorescent signal, fold higher than CPD [4] [fold] | tumor fluorescence intensity, fold stronger than CFPD [5] [fold] | brain fluorescence, fold stronger than CFPD [6] [fold] | brain fluorescence, fold stronger than CPD [6] [fold] | brain fluorescence, fold stronger than Ce6 [6] [fold]
1 | Cc1sc2c(c1C)C(c1ccc(Cl)cc1)=N[C@@H](CC(=O)NCCCCCCCCNC(=O)COc1cccc3c1C(=O)N(C1CCC(=O)NC1=O)C3=O)c1nnc(C)n1-2 (stereo partly shown) [dBET6, reference compound] | no influence on cell viability |  |  |  |  |  |  |  |  |  |  |  |  | 
2 | Ce6-FFRFKGPGLLAGC-PEG-DSPE [CFPD] |  | around 90 nm | no significant change in molecular mass | 5.71 | 3.73 | 3.10 | negligible cytotoxicity |  |  |  |  |  |  | 
3 | Ce6-FFRFKGPLGLAGC-PEG-DSPE [CFMPD] |  | around 90 nm | distinct new peaks belonging to the post-enzymatic fragmentation | 6.53 | 4.13 | 3.64 | negligible cytotoxicity | 37.0 | 1.22 | 1.71 | 1.72 | 1.46 | 2.04 | 2.43
4 | Ce6-PEG3400-DSPE [CPD] |  | around 90 nm |  |  |  |  | negligible cytotoxicity |  |  |  |  |  |  | 
